As usually defined, the inhibition is the percentage by which the read-out fell short of the control.

In data set [1] the test system is West Nile virus. As to the kind of experiment: Antiviral activity against West Nile virus infected in BHK-WII RepRen1B cells assessed as inhibition of viral replication at 10 uM after 3 days by luciferase reporter gene assay relative to control. In kind it is functional. Conditions: for inhibition at 10 µM: 72 h. Summed up: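 Compound (DMSO, 10 μM final) added next day in triplicate; lycorine 1 μM served as control inhibitor. Three days on, live-cell Renilla substrate (1:1000 in phenol-red-free DME, 10% FBS) replaced medium. Luminescence measured; triplicate means compared with DMSO-alone wells.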
A general note: A reporter such as luciferase makes a cellular process visible.

The nature of data set [2]: Cytotoxicity against BHK cells infected with West Nile virus replicon assessed as cell viability at 10 uM after 3 days by CellTiter 96 aqueous one solution cell proliferation assay relative to control. Type of data set: cell-based, Mesocricetus auratus. Conditions: hamster, bhk, 72 h, 10 µM. Summed up: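 WNV replicon BHK cells, about 3 × 10^3/well, plated without antibiotic selection; next day compound in DMSO (10 μM final for screening, or eight serial dilutions), 3 days at 37°C, 5% CO2. Tetrazolium reagent, absorbance 450 nm, triplicate means versus DMSO wells; CC50 = 50% reduction in proliferation; CC50s mean ± SD of two experiments, top dose 200 μM.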
(Replicon systems follow genome replication, usually without infectious particles.)

Data set [3] addresses Human immunodeficiency virus type 1 reverse transcriptase (Human immunodeficiency virus 1) (UniProt Q72547). As to the kind of experiment: Inhibition of HIV1 reverse transcriptase.
The subject of data set [4] is Human immunodeficiency virus 1. Nature of the data set: Antiviral activity against HIV1. In kind it is functional, organism-based.
A short description of data set [5]: Cytotoxicity against BHK cells infected with Dengue virus replicon assessed as cell viability at 10 uM after 3 days by CellTiter 96 aqueous one solution cell proliferation assay relative to control. The note with it: hamster, bhk, 72 h, 10 µM. Type of data set: cell-based, Mesocricetus auratus. A digest of the protocol:
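DENV replicon BHK cells, 1.5 × 10^3/well, plated without antibiotic selection; next day compound in DMSO (10 μM final for screening, or eight serial dilutions), 3 days at 37°C, 5% CO2. Tetrazolium (MTS-type) reagent, absorbance 450 nm, triplicate means versus DMSO wells; CC50 = 50% reduction in proliferation; CC50s mean ± SD of two experiments, top dose 200 μM.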

Data set [6] relates to Hepatitis C virus. Nature of the data set: Antiviral activity against HCV. In kind it is functional, organism-based. The note with it: Hepacivirus hominis.
The test system of data set [7] is unidentified influenza virus. Nature of the data set: Antiviral activity against Influenzae virus. Type of data set: functional, organism-based.
The subject of data set [8] is Dengue virus. As to the kind of experiment: Antiviral activity against Dengue virus infected in BHK pD2-hRucPac-2ATG cells assessed as inhibition of viral replication at 10 uM after 3 days by luciferase reporter gene assay relative to control. In kind it is functional. The note with it: for inhibition at 10 µM: 72 h. A digest of the protocol: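 Renilla luciferase-bearing DENV subgenomic replicon BHK cells, kept on 3 μg/mL puromycin, seeded at 1.5 × 10^3/well without selection. Next day, 10 μM final compound in DMSO added to triplicate wells; MPA 1 μM as control inhibitor. After 3 days, medium swapped for live-cell Renilla substrate (1:1000, phenol-red-free DME, 10% FBS). Luminescence read; triplicate mean compared with DMSO-only wells.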

Data set [9] has as its system Human betaherpesvirus 5. As to the kind of experiment: Antiviral activity against Human cytomegalovirus. In kind it is functional, organism-based.

Activity calls are given as the source filed them. The calls are words filed in the database; no cut-off is given here.

`Cc1cn([C@H]2C[C@H](n3nncc3COc3ccccc3)[C@@H](CO[Si](C)(C)C(C)(C)C)O2)c(=O)[nH]c1=O`: the inhibition at 10 µM in [1] was determined as 50%; in [8], 28%. In addition, the results for the Activity in data set [2] and in data set [5] were 100% and 84%, respectively. Moreover, in data set [3], the inhibition entry is “inactive”. Besides, the outcome in [4], in data set [6], in [7] and in [9] was inactive.
For the compound `Cc1cn([C@H]2C[C@H](n3nncc3-c3cccc4ccccc34)[C@@H](CO[Si](C)(C)C(C)(C)C)O2)c(=O)[nH]c1=O`, the inhibition at 10 µM in data set [1] came to 100%; in [8] it was 99%. Moreover, the Activity was 8% in [2] and 60% in data set [5]. Moreover, in data set [3], the inhibition entry is “inactive”. Also, the outcome in data set [4], in data set [6], in data set [7] and in data set [9] was inactive.
Consider `Cc1cn([C@H]2C[C@H](n3cc(-c4cc5ccccc5c5ccccc45)nn3)[C@@H](CO[Si](C)(C)C(C)(C)C)O2)c(=O)[nH]c1=O`, for which the inhibition at 10 µM in data set [1] came to 97%; in data set [8], 77%. For the same compound, the Activity in data set [2] came out at 100%; in data set [5] it was 81%. Besides, the inhibition result in data set [3] was “inactive”. Also, the result in data set [4], in data set [6], in data set [7] and in data set [9] was inactive.
`Cc1cn([C@H]2C[C@H](n3nncc3-c3ccc(Oc4ccccc4)cc3)[C@@H](CO[Si](C)(C)C(C)(C)C)O2)c(=O)[nH]c1=O`: the inhibition at 10 µM in [1] and in data set [8] was 95% throughout. Moreover, the Activity is given as 79% in data set [2] and 73% in [5]. Besides, in data set [3], the inhibition result was “inactive”. For the same compound, the outcome in data set [4], in data set [6], in data set [7] and in data set [9] was inactive.
Consider `Cc1cn([C@H]2C[C@H](NC(=O)c3ccc4ccccc4c3)[C@@H](CO[Si](C)(C)C(C)(C)C)O2)c(=O)[nH]c1=O`, for which the inhibition at 10 µM in data set [1] worked out at 99%; in data set [8] it was 98%. The Activity in [2] was 51%; in data set [5], 10%. For the same compound, the inhibition entry in data set [3] is “inactive”. Further, the result in [4], in data set [6], in [7] and in [9] was inactive.
On to `Cc1cn([C@H]2C[C@H](N)[C@@H](CO[Si](C)(C)C(C)(C)C)O2)c(=O)[nH]c1=O`, for which the inhibition at 10 µM in [1] and in data set [8] was 0% in each case. The Activity in data set [2] and in [5] was 100% in each case. Moreover, the inhibition entry in data set [3] is “inactive”. The outcome in [4], in data set [6], in data set [7] and in data set [9] was inactive.
As to `Cc1ccc(S(=O)(=O)NC(=O)N[C@H]2C[C@H](n3cc(C)c(=O)[nH]c3=O)O[C@@H]2CO[Si](C)(C)C(C)(C)C)cc1`, the inhibition result in data set [1] and in [8] was “Active” in each case. Besides, the inhibition entry in [3] is “inactive”. The result in [4], in data set [6], in [7] and in data set [9] was inactive.
On to `Cc1cn([C@H]2C[C@H](n3nncc3-c3cc4ccccc4c4ccccc34)[C@@H](CO[Si](C)(C)C(C)(C)C)O2)c(=O)[nH]c1=O`, for which the inhibition at 10 µM in [1] is 99%; in [8] it was 21%. Moreover, the Activity was 69% in data set [2] and 100% in [5]. For the same compound, in [3], the inhibition entry was “inactive”. In addition, the outcome in [4], in data set [6], in data set [7] and in data set [9] was inactive.
On to `Cc1cn([C@H]2C[C@H](NC(=O)c3ccc(N4CCOCC4)cc3)[C@@H](CO[Si](C)(C)C(C)(C)C)O2)c(=O)[nH]c1=O`, for which the inhibition result in data set [1] and in data set [8] was “Active” in each case. For the same compound, the inhibition entry in data set [3] was “inactive”. The result in [4], in data set [6], in data set [7] and in [9] was inactive.
As for `COc1ccc2cc(-c3cnnn3[C@H]3C[C@H](n4cc(C)c(=O)[nH]c4=O)O[C@@H]3CO[Si](c3ccccc3)(c3ccccc3)C(C)(C)C)ccc2c1`, the inhibition at 10 µM in data set [1] was found to be 99%; in [8], 100%. The Activity in [2] turned out to be 38%; in data set [5], 11%. For the same compound, the inhibition entry in [3] is “inactive”. Moreover, the result in data set [4], in data set [6], in data set [7] and in [9] was inactive.
Turning to `Cc1cn([C@H]2C[C@H](N3C(=O)CSC3c3ccccc3)[C@@H](CO[Si](C)(C)C(C)(C)C)O2)c(=O)[nH]c1=O` (mixture of isomers), the inhibition at 10 µM in data set [1] is 26%; in data set [8] it was 22%. Also, the Activity in data set [2] is on record as 94%; in data set [5], 98%. In addition, the inhibition result in data set [3] is “inactive”. The outcome in [4], in data set [6], in data set [7] and in data set [9] was inactive.
In the case of `COc1ccc2cc(-c3cnnn3[C@H]3C[C@H](n4cc(C)c(=O)[nH]c4=O)O[C@@H]3CO[Si](C(C)C)(C(C)C)C(C)C)ccc2c1`, the inhibition at 10 µM in data set [1] and in data set [8] was 98% in each case. The Activity in data set [2] worked out at 67%; in data set [5], 53%. Also, the inhibition result in [3] was “inactive”. The result in data set [4], in data set [6], in data set [7] and in data set [9] was inactive.
For `Cc1cn([C@H]2C[C@H](NC(=O)c3ccc4ccccc4n3)[C@@H](CO[Si](C)(C)C(C)(C)C)O2)c(=O)[nH]c1=O`, the figures for the inhibition at 10 µM in data set [1] and in [8] were 24% and 51%, respectively. Further, the Activity stood at 89% in data set [2] and 98% in data set [5]. Also, the inhibition entry in [3] was “inactive”. Also, the outcome in [4], in data set [6], in [7] and in data set [9] was inactive.
Turning to `Cc1cn([C@H]2C[C@H](NC(=O)c3c[nH]c4ccccc34)[C@@H](CO[Si](C)(C)C(C)(C)C)O2)c(=O)[nH]c1=O`, the results for the inhibition at 10 µM in data set [1] and in [8] were 19% and 90%, respectively. Further, the Activity in data set [2] is given as 93%; in data set [5] it was 27%. Besides, the inhibition entry in [3] was “inactive”. In addition, the outcome in [4], in [6], in data set [7] and in [9] was inactive.
On to `COc1ccc2cc(C(=O)N[C@H]3C[C@H](n4cc(C)c(=O)[nH]c4=O)O[C@@H]3CO[Si](C)(C)C(C)(C)C)ccc2c1`, for which the inhibition at 10 µM in [1] was 95%; in data set [8] it was 92%. Also, the Activity turned out to be 50% in data set [2] and 8% in data set [5]. For the same compound, in data set [3], the inhibition entry was “inactive”. Further, the result in data set [4], in data set [6], in data set [7] and in data set [9] was inactive.
Regarding `Cc1cn([C@H]2C[C@H](n3nncc3C3CC3)[C@@H](CO[Si](C)(C)C(C)(C)C)O2)c(=O)[nH]c1=O`, the inhibition at 10 µM in [1] came to 21%; in data set [8], 6.4%. Also, the Activity in data set [2] was found to be 100%; in data set [5] it was 93%. For the same compound, the inhibition entry in data set [3] was “inactive”. Further, the result in data set [4], in data set [6], in data set [7] and in [9] was inactive.

These data come from ChEMBL document CHEMBL3576816, “5'-Silylated 3'-1,2,3-triazolyl Thymidine Analogues as Inhibitors of West Nile Virus and Dengue Virus” (J Med Chem, 2015).
